# Source: ChEMBL document CHEMBL4689842, “EUbOPEN Chemogenomics Library wave 1” (2021)
# System: Fibroblast
# Experiment: Multiplex assay against human fibroblast
# Format: toxicity, cell-based
# Procedure, shortened: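 Live cells carried four stains from seeding: Hoechst33342, BioTracker Green Microtubule Cytoskeleton Dye, MitoTracker Red and Annexin V Alexa Fluor 680. They were imaged on a CQ1 microscope at 37°C and 5% CO2 after compound addition. Using CellPathfinder machine-learning gating, cells were split into Hoechst high-intensity objects or normal cells, normal cells into healthy, pyknosed or fragmented nuclei, and pyknosed cells into mitotic or apoptotic; tubulin, mitochondrial-mass and membrane-permeability phenotypes are per cents of healthy-nucleus cells.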
# [1] = 12 h, 1 µM, compound concentration 1 uM, replicate 1
# [2] = 12 h, 1 µM, compound concentration 1 uM, replicate 2
# [3] = 12 h, 10 µM, compound concentration 10 uM, replicate 1
# [4] = 12 h, 10 µM, compound concentration 10 uM, replicate 2
# [5] = 24 h, 1 µM, compound concentration 1 uM, replicate 1
# [6] = 24 h, 1 µM, compound concentration 1 uM, replicate 2
# [7] = 24 h, 10 µM, compound concentration 10 uM, replicate 1
# [8] = 24 h, 10 µM, compound concentration 10 uM, replicate 2
# [9] = 48 h, 1 µM, compound concentration 1 uM, replicate 1
# [10] = 48 h, 1 µM, compound concentration 1 uM, replicate 2
# [11] = 48 h, 10 µM, compound concentration 10 uM, replicate 1
# [12] = 48 h, 10 µM, compound concentration 10 uM, replicate 2
structure (smiles),measurement,setting,value
CN(C)C(=O)N[C@H]1CC[C@H](CCN2CCN(c3cccc(Cl)c3Cl)CC2)CC1.Cl [CARIPRAZINE HYDROCHLORIDE],Population Apoptotic (%),[1],65%
same,Population Fragmented Nuclei (%),[1],15%
same,Population Healthy Nuclei (%),[1],51%
same,Population Hoechst High Intensity Objects (%),[1],6%
same,Population Membrane Permeable-Phenotype (%),[1],32%
same,Population Mitochondria Different-Phenotype (%),[1],10%
same,Population Mitotic Cells (%),[1],34%
same,Population Normal (%),[1],93%
same,Population Pyknosed Nuclei (%),[1],33%
same,Population Tubulin-Different-Phenotype (%),[1],45%
same,Total Cell Count,[1],83
same,Population Apoptotic (%),[2],60%
same,Population Fragmented Nuclei (%),[2],7%
same,Population Healthy Nuclei (%),[2],84%
same,Population Membrane Permeable-Phenotype (%),[2],6%
same,Population Mitochondria Different-Phenotype (%),[2],29%
same,Population Mitotic Cells (%),[2],40%
same,Population Pyknosed Nuclei (%),[2],8%
same,Population Tubulin-Different-Phenotype (%),[2],22%
same,Total Cell Count,[2],61
same,Population Apoptotic (%),[3],71%
same,Population Fragmented Nuclei (%),[3],26%
same,Population Healthy Nuclei (%),[3],38%
same,Population Hoechst High Intensity Objects (%),[3],16%
same,Population Membrane Permeable-Phenotype (%),[3],16%
same,Population Mitochondria Different-Phenotype (%),[3],28%
same,Population Mitotic Cells (%),[3],28%
same,Population Normal (%),[3],83%
same,Population Pyknosed Nuclei (%),[3],34%
same,Population Tubulin-Different-Phenotype (%),[3],92%
same,Total Cell Count,[3],155
same,Population Apoptotic (%),[4],36%
same,Population Fragmented Nuclei (%),[4],17%
same,Population Healthy Nuclei (%),[4],57%
same,Population Hoechst High Intensity Objects (%),[4],3%
same,Population Membrane Permeable-Phenotype (%),[4],47%
same,Population Mitochondria Different-Phenotype (%),[4],95%
same,Population Mitotic Cells (%),[4],63%
same,Population Normal (%),[4],96%
same,Population Pyknosed Nuclei (%),[4],25%
same,Population Tubulin-Different-Phenotype (%),[4],95%
same,Total Cell Count,[4],79
same,Population Apoptotic (%),[5],72%
same,Population Fragmented Nuclei (%),[5],21%
same,Population Healthy Nuclei (%),[5],49%
same,Population Hoechst High Intensity Objects (%),[5],10%
same,Population Membrane Permeable-Phenotype (%),[5],21%
same,Population Mitochondria Different-Phenotype (%),[5],11%
same,Population Mitotic Cells (%),[5],28%
same,Population Normal (%),[5],89%
same,Population Pyknosed Nuclei (%),[5],29%
same,Population Tubulin-Different-Phenotype (%),[5],45%
same,Total Cell Count,[5],95
same,Population Apoptotic (%),[6],66%
same,Population Fragmented Nuclei (%),[6],6%
same,Population Healthy Nuclei (%),[6],84%
same,Population Hoechst High Intensity Objects (%),[6],4%
same,Population Membrane Permeable-Phenotype (%),[6],7%
same,Population Mitochondria Different-Phenotype (%),[6],22%
same,Population Mitotic Cells (%),[6],33%
same,Population Normal (%),[6],95%
same,Population Pyknosed Nuclei (%),[6],9%
same,Population Tubulin-Different-Phenotype (%),[6],14%
same,Total Cell Count,[6],67
same,Population Apoptotic (%),[7],70%
same,Population Fragmented Nuclei (%),[7],23%
same,Population Healthy Nuclei (%),[7],54%
same,Population Hoechst High Intensity Objects (%),[7],18%
same,Population Membrane Permeable-Phenotype (%),[7],17%
same,Population Mitochondria Different-Phenotype (%),[7],36%
same,Population Mitotic Cells (%),[7],29%
same,Population Normal (%),[7],81%
same,Population Pyknosed Nuclei (%),[7],21%
same,Population Tubulin-Different-Phenotype (%),[7],82%
same,Total Cell Count,[7],190
same,Population Apoptotic (%),[8],94%
same,Population Healthy Nuclei (%),[8],55%
same,Population Hoechst High Intensity Objects (%),[8],3%
same,Population Membrane Permeable-Phenotype (%),[8],42%
same,Population Mitochondria Different-Phenotype (%),[8],95%
same,Population Mitotic Cells (%),[8],5%
same,Population Normal (%),[8],96%
same,Population Pyknosed Nuclei (%),[8],20%
same,Population Tubulin-Different-Phenotype (%),[8],95%
same,Total Cell Count,[8],87
same,Population Apoptotic (%),[9],65%
same,Population Fragmented Nuclei (%),[9],35%
same,Population Healthy Nuclei (%),[9],46%
same,Population Hoechst High Intensity Objects (%),[9],7%
same,Population Membrane Permeable-Phenotype (%),[9],20%
same,Population Mitochondria Different-Phenotype (%),[9],4%
same,Population Mitotic Cells (%),[9],35%
same,Population Normal (%),[9],92%
same,Population Pyknosed Nuclei (%),[9],18%
same,Population Tubulin-Different-Phenotype (%),[9],56%
same,Total Cell Count,[9],117
same,Population Apoptotic (%),[10],60%
same,Population Fragmented Nuclei (%),[10],25%
same,Population Healthy Nuclei (%),[10],69%
same,Population Hoechst High Intensity Objects (%),[10],11%
same,Population Membrane Permeable-Phenotype (%),[10],7%
same,Population Mitochondria Different-Phenotype (%),[10],3%
same,Population Mitotic Cells (%),[10],40%
same,Population Normal (%),[10],88%
same,Population Pyknosed Nuclei (%),[10],5%
same,Population Tubulin-Different-Phenotype (%),[10],38%
same,Total Cell Count,[10],103
same,Population Apoptotic (%),[11],80%
same,Population Fragmented Nuclei (%),[11],37%
same,Population Healthy Nuclei (%),[11],53%
same,Population Hoechst High Intensity Objects (%),[11],31%
same,Population Membrane Permeable-Phenotype (%),[11],10%
same,Population Mitochondria Different-Phenotype (%),[11],20%
same,Population Mitotic Cells (%),[11],20%
same,Population Normal (%),[11],68%
same,Population Pyknosed Nuclei (%),[11],9%
same,Population Tubulin-Different-Phenotype (%),[11],81%
same,Total Cell Count,[11],235
same,Population Apoptotic (%),[12],33%
same,Population Fragmented Nuclei (%),[12],33%
same,Population Healthy Nuclei (%),[12],63%
same,Population Hoechst High Intensity Objects (%),[12],32%
same,Population Membrane Permeable-Phenotype (%),[12],7%
same,Population Mitochondria Different-Phenotype (%),[12],12%
same,Population Mitotic Cells (%),[12],66%
same,Population Normal (%),[12],67%
same,Population Pyknosed Nuclei (%),[12],2%
same,Population Tubulin-Different-Phenotype (%),[12],85%
same,Total Cell Count,[12],162
